The source made the active and inactive calls. No cut-off for these calls is given here.
Tests used:
Type in all cases: functional, organism-based
[1] = tested on: Leishmania donovani; test: Antileishmanial activity of compound against leishmania donovani was determined in luciferase assay; Not active
[2] = tested on: Plasmodium falciparum; test: In vitro antimalarial activity against chloroquine-sensitive Plasmodium falciparum D6 Sierra Leone
[3] = tested on: Plasmodium falciparum; test: In vitro antimalarial activity against chloroquine-resistant Plasmodium falciparum W2 Indochina
Procedure, shortened: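 Asynchronous P. falciparum cultures (2% hematocrit, 2% parasitemia) given compound dilutions in DMSO or RPMI-1640, incubated 48 h at 37°C under 90% N2/5% CO2/5% O2 in humidified chamber. Growth read as parasite lactate dehydrogenase activity with Malstat reagent. At least six concentrations, each in duplicate; medium and RBC controls on each plate.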

[4] = tested on: Leishmania donovani; test: Antileishmanial activity of compound against leishmania donovani was determined in luciferase assay
Procedure, shortened: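 Transgenic Leishmania donovani promastigotes expressing firefly luciferase, 2×10^6 cell/mL, exposed to compound dilutions in 96-well plates at 26°C for 72 h; growth read by luciferase luminescence (Steady Glo). At least six concentrations, each in duplicate; mean values used for growth inhibition curves and IC50. Pentamidine and amphotericin B as standards.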

Compound | NA [1] | IC50 [2] [nM] | IC50 [3] [nM] | IC50 [4] [nM]
C[C@@H]1CC[C@H]2[C@@H](CCCc3cc(C(F)(F)F)cc(C(F)(F)F)c3)C(=O)O[C@@H]3O[C@@]4(C)CC[C@@H]1[C@]32O4 | inactive |  |  | 
C[C@@H]1CC[C@H]2[C@@H](C)C(=O)O[C@@H]3O[C@@]4(C)CC[C@@H]1[C@]32O4 | inactive |  |  | 
C[C@@H]1CC[C@H]2[C@@H](CCCc3cccc(Cl)c3)CO[C@@H]3O[C@@]4(C)CC[C@@H]1[C@]32O4 | inactive |  |  | 
C[C@@H]1CC[C@H]2[C@@H](CCCc3cc(C(F)(F)F)cc(C(F)(F)F)c3)C(O)O[C@@H]3O[C@@]4(C)CC[C@@H]1[C@]32OO4 (stereo partly specified) | inactive |  |  | 
C[C@@H]1CC[C@H]2[C@@H](CCCc3ccc(S(C)(=O)=O)cc3)C(=O)O[C@@H]3O[C@@]4(C)CC[C@@H]1[C@]32O4 | inactive |  |  | 
CC1(C)OO[C@]23CCCC[C@H]2[C@@H](CC(=O)O)C(=O)O[C@@H]3O1 | inactive |  |  | 
C[C@@H]1CC[C@H]2[C@@H](CCCc3ccccc3)C(=O)O[C@@H]3O[C@@]4(C)CCC1[C@]32OO4 (stereo partly specified) |  | 4.7 | 1.3 | 11600
C[C@@H]1CC[C@H]2[C@@H](CCCc3ccc(S(C)(=O)=O)cc3)C(=O)O[C@@H]3O[C@@]4(C)CCC1[C@]32OO4 (stereo partly specified) |  | 30.1 | 20 | 53800
C[C@@H]1CC[C@H]2[C@@H](CCCc3ccc(N(C)C)cc3)C(=O)O[C@@H]3O[C@@]4(C)CCC1[C@]32OO4 (stereo partly specified) |  | 27.8 | 11.3 | 1900
C[C@@H]1CC[C@H]2[C@H](CCCc3ccccc3)C(=O)O[C@@H]3O[C@@]4(C)CCC1[C@]32OO4 (stereo partly specified) |  | 10.4 | 3.4 | 45300
C[C@@H]1CC[C@H]2[C@H](CCCc3cc(C(F)(F)F)cc(C(F)(F)F)c3)C(=O)O[C@@H]3O[C@@]4(C)CC[C@@H]1[C@]32OO4 | inactive | 12.6 | 8.2 | 
C[C@@H]1CC[C@H]2[C@@H](CCCc3ccc(C(F)(F)F)cc3)CO[C@@H]3O[C@@]4(C)CC[C@@H]1[C@]32O4 | inactive |  |  | 
C[C@@H]1CC[C@H]2[C@@H](C)C(=O)O[C@@H]3OC(C)(C)OO[C@@]32C1 | inactive |  |  | 
CSc1ccc(CCC[C@H]2C(=O)O[C@@H]3O[C@@]4(C)CCC5[C@H](C)CC[C@@H]2[C@]53OO4)cc1 (stereo partly specified) |  | 43.9 | 50.8 | 1400

— ChEMBL document CHEMBL1145996 (J Med Chem, 2003)
